# Compounds with a hit are over-represented: about 1.9% of the library has one in this group of screens.
# F508del corr – CFTR F508del correction in bronchial cells | CFBE cells, YFP halide quenching; stimulated with forskolin plus potentiator P3; % fluorescence drop versus neutral controls | activity (quench increase), % at 7.58 µM | hit rate 0.36% among 350,000 | AID 720511;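 active = mean added fluorescence quench of at least 8% versus neutral control, with both replicates also reaching 8%; inconclusive = only one of the mean or replicate conditions met; inactive = mean below 8% and not both replicates reaching 8%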;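 also: cells transiently co-express mutant CFTR-F508del with the halide-sensitive YFP; corrector assay measuring rescue of mutant channel to the surface after 24 h compound exposure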
# FN deposit inh – fibronectin deposition inhibition | AH1F fibroblasts, Alexa488-fibronectin deposition fluorescence, overnight | inhibition, % at 12.6 µM | hit rate 0.086% among 350,000 | AID 743247;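 active = mean inhibition across replicates of 30% or more, regardless of how many single replicates reach that level; inconclusive = mean under 30% yet at least half of replicates reach 30%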;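 also: positive control wells lacked labelled fibronectin entirely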
#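 Material: AH1F fibroblast monolayer depositing Alexa488-labelled fibronectin into matrix | Input: 10000 AH1F cells/well | Medium: DMEM plus 2% serum, read in PBS | Reagent: Alexa488-fibronectin, 24 nM final in well | Compound dosing: One dose per compound, pinned | Schedule: 1 h adhesion, overnight exposure | Measured by: Fluorescence at 485 nm excitation, 525 nm emission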
# PGC1a acetyl inh – PGC1a acetylation modulation, inhibitor mode; U2OS PGC1a acetylation, AlphaScreen anti-acetyl-lysine; with virally co-expressed GCN5 acetyltransferase; inhibition, % at 15.6 µM; hit rate 0.17% among 350,000;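 active = every replicate shows inhibition of at least 40%; inconclusive = mean inhibition at least 40% but some replicate below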;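 also: 0% = neutral control wells and 100% = positive control wells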
# DENV2 CPE – protects cells from dengue virus 2 cytopathic effect; DENV2-infected cells, cytopathic effect rescue, plate reader; CPE inhibition, % at 9.99 µM; hit rate 1.7% among 350,000; AID 651640; in the data active = CPE inhibition above about 20%, passing the limit was not always enough; inconclusive = no clear call, values can overlap the other calls; tested in BHK-21 cells;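 also: 0% = median of neutral control wells and 100% = median of positive control wells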
# Cneo AK release – Cryptococcus neoformans lysis via adenylate kinase release; C. neoformans lysis, adenylate kinase release luminescence, 4 h; normalised: neutral wells 0, clomiphene wells 100; lysis activity, % at 15 µM; hit rate 0.2% among 360,000;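 active = mean lysis activity across replicates of at least 80%, whatever share of replicates individually reach that level; inactive = mean lysis activity below 80%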
#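 Test system: log-phase Cryptococcus neoformans yeast cells; Quantity: yeast cell density of 5 × 10^6 cells/mL; Buffer or medium: YPD; Doses: single compound concentration per well; Timing: 4 h at 37 °C static, read 1 h later; Measured by: AK luminescence; Read-out basis: lysis from increased AK signal; Control set: Clomiphene as positive control.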
# Xi reactivation – activators of X-chromosome reactivation in mouse fibroblasts. XiGFP mouse fibroblasts, % GFP-positive cells imaging, 3 d; cells co-treated with 5-aza-dC sensitizer; scaled so ellipticine positive control = 100%. activation, % at 7.58 µM. hit rate 0.055% among 360,000;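 active = mean normalized replicate activation at least 10% and every replicate at or above 10%; inconclusive = only one of the two criteria met; inactive = mean below 10% and not all replicates reach 10%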;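 also: 0% = median of on-plate neutral control wells and 100% = ellipticine 6 µM median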
#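 Assay system: SV40-immortalized XiGFP fibroblast cells, line 68-5-11; buffer or medium: DMEM plus 5-aza-dC sensitizer; compound: one concentration, pinned; timing: compounds 3 days, fix/stain 15 min at room temperature; benchmarks: positive control ellipticine, 6 µM final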
# * marks the source's active call; other numbers are inactive results; ? = inconclusive; . = no result given; ! = not confirmed by another sample.
SMILES,F508del corr,FN deposit inh,PGC1a acetyl inh,DENV2 CPE,Cneo AK release,Xi reactivation
C[C@@H]1CN([C@@H](C)CO)C(=O)CCCn2cc(nn2)CO[C@@H]1CN(C)Cc1cccc(C(=O)O)c1,-0.9,-8.0,7.9,30.4*,10.5,-0.3
CCC1(c2ccccc2)NC(=O)N(CC(=O)Nc2ccccc2N2CCCCC2)C1=O (configuration not stated),3.4,.,-9.0,-6.9,4.1,0.3
Cc1ccc(CNS(=O)(=O)c2ccc3c(c2)C(C)(C)C(=O)N3C)cc1,-4.7,1.3,-3.4,?,-3.0,0.0
Cc1ccc(S(=O)(=O)Nc2ccc3c(c2)C(=O)N([C@@H](C)CO)C[C@@H](C)[C@@H](CN(C)S(=O)(=O)c2cn(C)cn2)OCCCC[C@H](C)O3)cc1,-1.1,-11.2,-2.1,25.5*,1.8,0.0
O=C(c1cccnc1)N1CC2(C1)[C@H](c1ccccc1)[C@@H](CO)N2Cc1ccccc1,-1.5,-8.4,-0.1,108.0*,.,0.0
Cc1ccc(S(=O)(=O)N[C@@H]2C=C[C@@H](CC(=O)O)O[C@@H]2CO)cc1,-1.1,.,2.0,1.3,-3.3,0.6
O=C([C@H]1[C@H](CO)[C@H]2Cn3c(cccc3=O)[C@H]2N1CC1CCCC1)N1CCc2ccccc2C1,.,.,.,-8.6,-0.1,0.1
C[C@H]1CCC/C=C/[C@@H]2C[C@H](O)C[C@H]2[C@H](O)[C@H](S(=O)c2ccc(O)cc2)CC(=O)O1 (some centres not stated),-30.9,-13.3,66.3*,-31.8,.,0.0
CO[C@H]1CN(C)C(=O)c2cc(NC(=O)CC(F)(F)F)ccc2OC[C@H](C)N(C(=O)C2CCCCC2)C[C@H]1C,-0.8,-4.1,-3.3,50.1*,.,-0.4
CCC[C@H]1CC(=O)C=C(c2ccc(OC)cc2)ON1C(=O)OC(C)(C)C,-1.3,-6.3,.,56.6*,1.3,0.3
COc1ccccc1CNc1nc(NCc2cnc(C)cn2)c2sccc2n1,-0.1,35.2*,.,-6.8,42.5,0.0
COc1cccc(C#Cc2cnc3c(c2)C(=O)N([C@H](C)CO)C[C@H](C)[C@@H](CN(C)C(C)=O)O3)c1,3.6,5.1,-8.6,23.6*,-1.3,-0.5
Cc1cccc(N2CCN(C(=O)c3ccc4[nH]c(C)c(C)c4c3)CC2)c1C,10.7*,13.2,-2.0,-5.7,1.6,0.2
CCCC#Cc1cnc2c(c1)C(=O)N([C@@H](C)CO)C[C@H](C)[C@H](CN(C)C(=O)C1CCOCC1)O2,-2.1,.,-0.5,16.2,10.8,-0.2
CC(C)NC(=O)N(C)C[C@@H]1Oc2ccc(NC(=O)C3CCCCC3)cc2CC(=O)N([C@H](C)CO)C[C@H]1C,-0.2,.,.,?,-5.5,0.2
COCC(=O)N1[C@H](CO)[C@@H](c2ccccc2)[C@@H]1CN(C)C(=O)c1ccccc1,-1.8,-12.6,7.1,-13.1,-3.7,0.1
CC(C)C#Cc1ccc2c(c1)O[C@H](CN(C)S(C)(=O)=O)[C@H](C)CN([C@@H](C)CO)S2(=O)=O,0.1,3.9,-4.7,-2.0,-1.5,1.0
CCCC(=O)Nc1ccc2c(c1)C(=O)N(C)C[C@@H](OC)[C@@H](C)CN(CCC(F)(F)F)[C@H](C)CO2,-0.9,-4.4,-10.9,-5.8,-0.5,-0.3
C[C@H]1CN([C@@H](C)CO)C(=O)c2cccc(NC(=O)Nc3ccc(C(F)(F)F)cc3)c2O[C@@H]1CN(C)Cc1ccc(-c2ccccc2)cc1,0.7,.,-6.5,-10.8,-5.7,0.1
C[C@@H]1CN(C)C(=O)c2cc(N(C)C)ccc2O[C@H]1CN(C)C,.,5.3,.,.,.,0.2
C[C@H]1CN([C@@H](C)CO)C(=O)CCCn2nncc2CO[C@H]1CN(C)S(=O)(=O)c1ccccc1F,-2.0,8.0,-6.5,27.4*!,3.7,0.2
CO[C@@H]1CN(C)C(=O)c2ccc(NC(=O)C3CCC3)cc2OC[C@H](C)N(Cc2nccs2)C[C@H]1C,0.3,-9.0,.,26.6*,-0.3,0.0
CCC(=O)Nc1ccc2c(c1)C(=O)N(C)C[C@H](OC)[C@@H](C)CN(C(=O)c1cccnc1)[C@@H](C)CO2,-0.2,-5.4,3.2,-3.1,-5.1,0.1
O=C(N/N=C/c1ccc(F)cc1)c1ccc(-n2cnnn2)cc1,2.4,-4.5,-8.2,4.9,-1.7,0.2
CC(=O)Nc1cccc(C(=O)OC(C)C(=O)NC(=O)NC2CCCCC2)c1 (configuration not stated),1.7,0.5,-4.5,23.2*,3.4,0.2
CCNC(=O)[C@H]1[C@H](CO)[C@H]2Cn3c(ccc(-c4cccnc4)c3=O)[C@@H]1N2Cc1ccccc1,-2.2,.,.,9.1,1.6,0.4

# Screening results (PubChem)
